The values below come from PMC11621838 (Proceedings of the National Academy of Sciences of the …, 2024).

The target of assay [1] is T1, TAS2R5 (Homo sapiens, UniProt Q9NYW4).
T1 sequence (Q9NYW4 1-299): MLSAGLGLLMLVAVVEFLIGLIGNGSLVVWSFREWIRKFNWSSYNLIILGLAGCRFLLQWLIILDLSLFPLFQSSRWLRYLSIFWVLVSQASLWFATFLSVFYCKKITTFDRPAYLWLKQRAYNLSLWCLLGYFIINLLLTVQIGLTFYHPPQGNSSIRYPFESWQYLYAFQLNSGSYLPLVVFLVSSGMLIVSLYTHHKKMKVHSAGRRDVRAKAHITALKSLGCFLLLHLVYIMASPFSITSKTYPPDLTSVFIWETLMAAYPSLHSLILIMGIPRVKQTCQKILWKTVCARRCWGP
The class given is cell-based.

Assay [2] concerns the target T1, TAS2R5. As to the kind of experiment: FLOWER microtoroid optical resonator receptor-ligand affinity measurement. The assay is classed as binding. The procedure, abridged:
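Microtoroid coated with DOPC vesicles (0.5 mg/mL, 1.5 h, 3–4 °C). HEK-293-expressed TAS2R5 was extracted with CellLyticM (1:3) and spun 12,500 rcf, 60 min, 4 °C. The supernatant, diluted 1:6 in DPBS pH 7.4, was incubated with the toroid for 1.5 h. Graded agonist concentrations were perfused with 5-min buffer rinses. Peak wavelength shift per concentration was fit to a Hill binding equation (Bmax, nonspecific, background terms) for KD.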

The compound `c1cnc2c(c1)ccc1cccnc12` [T5-1, 1,10-phenanthroline] registered a concentration for a half-maximal effect (EC50) on TAS2R5 [1] (EC50, D9 cells, Fluo-4, [Ca2+]i, mean ± SE of 7 to 10 experiments) of 23.1 ± 3.99 µM. Further, the “EC50, fold lower than that of T5-14” value at TAS2R5 [1] ([Ca2+]i in D9 cells) is 3 fold. The “potency class of the agonist” value on TAS2R5 [1] (cellular assays) is listed as “moderate-potency”. Further, at TAS2R5 [1] (log(EMax/EC50), EC50 in Molar), the “S.T. (log-transformed signal transduction coefficient)” value worked out at 6.5. Binding on TAS2R5 [2] was characterised by a dissociation constant (Kd) of 13 ± 3.5 µM.
